Measurements: ChEMBL document CHEMBL3085658, “Novel toll-like receptor 4 (TLR4) antagonists identified by structure- and ligand-based virtual screening” (Eur J Med Chem, 2013)
The source made the active and inactive calls. The rule behind the calls is not given here.

molecular target: T1, Toll-like receptor 4 (Homo sapiens, UniProt O00206); assay: Binding affinity to human recombinant TLR4 at >320 uM by SPR method; details: not given
Method in brief: (§1)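 Recombinant human TLR4 was amine-coupled to a CM5 chip at about 8000 RU. Titration was run at 25 °C in PBS pH 7.4 with 2% DMSO, at 0, 5, 10, 20, 40, 80 (repeated at the end), 160 and 320 µM. Each injection lasted 1 min and dissociation was followed for 30 s. The response at the end of association was plotted against concentration.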

T1 sequence (O00206 whole entry): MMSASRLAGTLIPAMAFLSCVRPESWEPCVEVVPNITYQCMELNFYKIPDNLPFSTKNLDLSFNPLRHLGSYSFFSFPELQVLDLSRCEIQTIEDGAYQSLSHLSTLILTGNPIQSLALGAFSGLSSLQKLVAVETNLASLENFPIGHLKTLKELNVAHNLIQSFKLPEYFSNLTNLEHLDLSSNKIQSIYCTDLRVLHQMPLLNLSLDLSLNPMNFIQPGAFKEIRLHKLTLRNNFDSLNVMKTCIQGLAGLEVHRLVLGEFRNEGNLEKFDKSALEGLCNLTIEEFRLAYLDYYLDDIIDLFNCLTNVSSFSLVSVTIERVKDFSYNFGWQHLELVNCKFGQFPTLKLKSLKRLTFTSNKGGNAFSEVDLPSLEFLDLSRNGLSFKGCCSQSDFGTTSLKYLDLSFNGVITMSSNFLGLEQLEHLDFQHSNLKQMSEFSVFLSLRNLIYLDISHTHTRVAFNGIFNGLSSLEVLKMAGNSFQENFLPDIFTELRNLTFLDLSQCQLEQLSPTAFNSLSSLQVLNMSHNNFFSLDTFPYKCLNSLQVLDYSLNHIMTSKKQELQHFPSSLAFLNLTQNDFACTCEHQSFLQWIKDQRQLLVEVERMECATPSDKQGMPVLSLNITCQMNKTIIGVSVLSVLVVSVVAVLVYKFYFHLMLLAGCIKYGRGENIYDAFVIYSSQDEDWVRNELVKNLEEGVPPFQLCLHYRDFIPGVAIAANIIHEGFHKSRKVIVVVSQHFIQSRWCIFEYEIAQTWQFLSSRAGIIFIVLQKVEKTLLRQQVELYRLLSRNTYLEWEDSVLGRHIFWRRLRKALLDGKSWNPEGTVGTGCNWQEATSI

Structure (SMILES)	Activity
COc1ccc(O)c(C(=O)c2cnc(/N=C(\N)Nc3ccc(F)cc3)nc2)c1	inactive

molecular target: T1, Toll-like receptor 4; assay: Binding affinity to human recombinant TLR4 up to 320 uM by SPR method; details: not given; method in brief: as §1

Structure (SMILES)	Activity
COc1ccc(O)c(C(=O)c2cnc(/N=C(\N)Nc3ccc(F)cc3)nc2)c1	Active

molecular target: T1, Toll-like receptor 4; assay: Binding affinity to human recombinant TLR4 at 20 uM by SPR method; details: not given
Method in brief: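 Recombinant human TLR4 was amine-coupled to a CM5 chip at about 8000 RU, with a reference flow cell. Runs were at 25 °C in PBS pH 7.4 plus 2% DMSO running buffer. Compounds were injected at 20 and 200 µM for 1 min, and dissociation was monitored for 30 s. Responses were compared against buffer injection, with no regeneration.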

Structure (SMILES)	Activity
COc1ccc(O)c(C(=O)c2cnc(/N=C(\N)Nc3ccc(F)cc3)nc2)c1	Active

system: PBMC; assay: Inhibition of TNFalpha secretion in human PBMC preincubated at 100 uM for 2 hrs before LPS challenge measured after 48 hrs by ELISA; format: functional; details: not given
Method in brief: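 PBMCs were isolated from healthy volunteer blood and pre-incubated with compound for 2 h. They were then challenged with LPS for 48 h, with TAK-242 as positive control. Supernatant TNF-α was measured by ELISA, and significance was tested by unpaired t tests.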

Structure (SMILES)	inhibition at 100 µM
CN(CC(=O)Nc1ccc(N2CCOCC2)cc1)Cc1nc2scc(-c3ccccc3)c2c(=O)[nH]1	93.3%
COc1ccc(O)c(C(=O)c2cnc(/N=C(\N)Nc3ccc(F)cc3)nc2)c1	87.4%
Cc1ccccc1Nc1nc(N)nc(CN2CCC[C@@H]2c2nc3ccccc3s2)n1	80.8%

system: HEK293; assay: Cytotoxicity against HEK293 cells after 24 hrs by flow cytometry; format: cell-based; details: human, hek293, 24 h
Method in brief: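 HEK293 cells were cultured for 24 h with compound at 100 or 200 µM, with DMSO as control. Cells were then harvested and stained with propidium iodide to count dead cells. Solubility in RPMI 1640 was first checked by light microscopy for precipitation.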

Structure (SMILES)	Activity
Cc1ccccc1NC(=O)NCCNc1ccc(Nc2ccccn2)nn1	Toxic
Cc1cc([C@@H]2CCCN2C[C@H](O)COc2ccc(Cl)cc2)on1	Toxic
O=C(CN1CCC[C@H]1c1nc2ccccc2s1)c1c[nH]c(C(=O)N2CCCC2)c1	Toxic
COc1ccc(OC[C@H](O)CN(C)C(=O)c2ccc(Cl)cc2)cc1	Toxic

molecular target: T1, Toll-like receptor 4; assay: Antagonist activity at human TLR4 expressed in LPS-stimulated HEK293 cells co-expressing MDM2 and CD14 after 2 hrs by SEAP assay; format: cell-based; details: in the assay text read “MD-2” for “MDM2”
Method in brief: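 HEK-Blue hTLR4 cells (HEK293 co-transfected with human TLR4, MD-2, CD14 and an inducible SEAP reporter) were cultured per provider instructions. They were pre-incubated with compound at various concentrations for 2 h at 37 C, then challenged with LPS for 20 h. Supernatant SEAP was read colorimetrically, and IC50 was calculated from the decrease in absorbance.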

Structure (SMILES)	IC50
CN(CC(=O)Nc1ccc(N2CCOCC2)cc1)Cc1nc2scc(-c3ccccc3)c2c(=O)[nH]1	168 µM
COc1ccc(O)c(C(=O)c2cnc(/N=C(\N)Nc3ccc(F)cc3)nc2)c1	16.6 µM
Cc1ccccc1Nc1nc(N)nc(CN2CCC[C@@H]2c2nc3ccccc3s2)n1	64.1 µM

molecular target: T1, Toll-like receptor 4; assay: Antagonist activity at human TLR4 expressed in LPS-stimulated HEK293 cells co-expressing MD-2 and CD14 after 2 hrs by SEAP assay; details: not given

Structure (SMILES)	IC50
COc1ccc(NC(=O)CN(C)C(=O)c2cc(-c3ccc(C)s3)[nH]n2)cc1	ND(Insoluble)
O=C(CSc1nnc(-c2ccc3c(c2)OCCO3)c(O)n1)Nc1ccc(F)cc1	ND(Insoluble)
Nc1nc(CSc2nnc(Cc3ccccc3F)n2N)nc(Nc2ccc(Cl)cc2)n1	Not Active
O=C(CSCC(=O)Nc1ccccc1)NNC(=O)Nc1ccccc1	ND(Insoluble)
CN(CC(=O)Nc1cccc(F)c1)Cc1nc2scc(-c3ccc(F)cc3)c2c(=O)[nH]1	ND(Insoluble)
Cc1nn(Cc2ccccc2Cl)c(C)c1CN(C)C(=O)/C=C/c1cccs1	Not Active
C[C@@H](SCc1nc2scc(-c3ccccc3)c2c(=O)[nH]1)C(=O)Nc1ccc2c(c1)OCO2	Not Active
O=c1[nH]c(CN2CCC[C@@H]2c2ccc3c(c2)OCCCO3)nc2scc(-c3ccccc3)c12	ND(Insoluble)
CC(C)(C)[C@H]1CCc2c(sc3nc(CCC(=O)NCc4ccc5c(c4)OCO5)[nH]c(=O)c23)C1	ND(Insoluble)
COc1ccc(OC[C@H](O)CN2CCc3ccccc3C2)cc1	ND(Insoluble)
O=C(CCc1nc(O)c2c3c(sc2n1)CCCC3)NCC(=O)Nc1ccccc1Br	ND(Insoluble)
COc1cccc(NC(=O)/C=C(\C)NNC(=O)c2ccc(-c3ccccc3)cc2)c1	ND(Insoluble)
O=C(CCc1nc2sc3c(c2c(=O)[nH]1)CCCC3)NCc1nc2ccccc2[nH]1	ND(Insoluble)
CN(Cc1nc2ccccc2s1)C[C@@H](O)COc1ccc(F)cc1	Not Active
CC(C)(C)[C@@H]1CCc2c(sc3nc(CCC(=O)N4CCN(c5ccccn5)CC4)[nH]c(=O)c23)C1	ND(Insoluble)
CN(CC(=O)Nc1ccc(Cl)c(Cl)c1)Cc1nc2scc(-c3ccc(F)cc3)c2c(=O)[nH]1	ND(Insoluble)
C[C@H](Sc1nc2scc(-c3cccs3)c2c(=O)[nH]1)C(=O)NC(=O)NC1CCCCC1	ND(Insoluble)
COC(=O)c1ccc(/C=N/NC(=O)c2cc(-c3cccc([N+](=O)[O-])c3)[nH]n2)cc1	ND(Insoluble)
Cc1ccc(C(=O)Nc2c(N)nc(SCC(=O)NCc3ccc4c(c3)OCO4)[nH]c2=O)cc1	ND(Insoluble)

Structure (SMILES)	IC50
CCN1CCN(CCNC(=O)[C@H](C)C2CCN(C(=O)c3cc4cc(Cl)ccc4[nH]3)CC2)CC1	ND(Insoluble)
O=C(NCCNC(=O)c1cc2ccccc2[nH]1)C(=O)NCc1ccc2c(c1)OCO2	Not Active
O=C(CSc1nnc(-c2ccc3c(c2)OCCO3)c(O)n1)Nc1ccc(F)c(F)c1	ND(Insoluble)
Cc1ncc(CN(C)C[C@@H](O)COc2ccc(F)cc2)s1	ND(Insoluble)
N=C(NC1=N[C@@H](CC(=O)Nc2ccc(Cl)cc2)C(O)=N1)Nc1ccccc1	Not Active
Cc1nn(-c2ccccc2)c(C)c1CN(C)C[C@@H](O)Cn1cccn1	Not Active
N#Cc1ccc(OC[C@H](O)CNCc2nc3ccccc3s2)cc1	Not Active
CCN(CC(=O)Nc1ccc2c(c1)OCCO2)Cc1nc2scc(-c3ccc(C)s3)c2c(=O)[nH]1	ND(Insoluble)
O=C(NCCNc1ccc(Nc2ccccn2)nn1)Nc1ccccc1F	Not Active
N/C(=N\C(=O)c1ccc(-c2ccccc2)cc1)Nc1nc2ccccc2o1	ND(Insoluble)
COc1ccc(NC(=N)Nc2nc(C)c(Cc3ccccc3)c(O)n2)cc1	ND(Insoluble)
CC(C)c1ccc(NC(=O)CCc2csc(NC(=O)c3ccc[nH]c3=O)n2)cc1	ND(Insoluble)
COc1ccccc1CNC(=O)c1ccccc1NS(=O)(=O)c1ccc2[nH]c(=O)[nH]c2c1	ND(Insoluble)
C[C@H](SCc1nc2scc(-c3ccccc3)c2c(=O)[nH]1)C(=O)NCc1nc2ccccc2[nH]1	ND(Insoluble)
O=C(CSCC(=O)Nc1ccccc1)NNC(=O)Nc1ccc(Cl)cc1	ND(Insoluble)
Cc1cccc(NC(=O)CNC(=O)CCc2nc(O)c3c4c(sc3n2)CCCC4)c1C	ND(Insoluble)
Cc1nn(Cc2ccccc2Cl)c(C)c1CN(C)C(=O)/C=C/c1ccc2c(c1)OCO2	Not Active
Cc1ccc(Cn2cc(C(=O)NNC(=O)Nc3ccc4c(c3)OCO4)ccc2=O)cc1	ND(Insoluble)
Cc1nn(Cc2ccccc2Cl)c(C)c1CN(C)CCn1nc2ccccn2c1=O	Not Active
